Measurements collected from several papers.
Lines come from different studies, so protocols differ.
Technique: competition with immobilised ligand
RPS6KA4 N-terminal kinase domain: Ribosomal protein S6 kinase alpha-4, N-terminal kinase domain (RPS6KA4, Homo sapiens, UniProt O75676)
RPS6KA4 C-terminal kinase domain: Ribosomal protein S6 kinase alpha-4, C-terminal kinase domain (RPS6KA4, Homo sapiens, UniProt O75676)

CS(=O)(=O)NCC[C@H](NC(=O)c1cncc2c1cnn2-c1ccc(F)cc1)c1ccnc(S(C)(=O)=O)c1  remaining binding (RPS6KA4 N-terminal kinase domain; cell-free assay; 1 µM): 85%
CN(C)c1ncc(F)c(-c2cnn3ncccc23)n1  remaining binding (RPS6KA4 N-terminal kinase domain; binding; 1 µM): 89%
CNC(=O)[C@@H]1CC[C@@H](n2c(-c3ccc4cnccc4c3)nc3ccc(C(=O)NCc4cccc(C(N)=O)c4)cc32)C1  remaining binding (RPS6KA4 C-terminal kinase domain; binding; 1 µM): 99%
C=CC(=O)N1CCC(C(=O)NCC(=O)N2CCN(c3nc(-c4cnc(N)nc4C(F)F)nc(N4CCOCC4)n3)CC2)CC1  remaining binding (RPS6KA4 C-terminal kinase domain; binding; 1 µM): 100%
Cc1cnc(Nc2ccc(C(=O)N3CCC(N4CCCC4)CC3)cc2)nc1-c1cc2ccccc2s1  remaining binding (RPS6KA4 C-terminal kinase domain; binding; 1 µM): 3.8%
Cc1c(NC(=O)c2cc(C(N)=O)nc3cc(F)ccc23)c(C(F)(F)F)nn1Cc1ccc(C#N)cc1  remaining binding (RPS6KA4 C-terminal kinase domain; cell-free assay; 1 µM): 85%
CN(CCCC(F)(F)F)c1nccc(-c2cnn3ncccc23)n1  remaining binding (RPS6KA4 C-terminal kinase domain; binding; 1 µM): 100%
Cc1noc([C@H]2C[C@@H](c3ccc(C(F)(F)F)cc3)CN(C(=O)N3CCS(=O)(=O)C3)C2)n1  remaining binding (RPS6KA4 N-terminal kinase domain; cell-free assay; 1 µM): 100%
C[C@@H]1CCN(c2nccc(-c3cnn4ncccc34)n2)C1  remaining binding (RPS6KA4 C-terminal kinase domain; binding; 1 µM): 58%
O=C(NCCCN1CCOCC1)c1ccc(Nc2nccc(-c3cc4ccccc4s3)n2)cc1  remaining binding (RPS6KA4 N-terminal kinase domain; binding; 1 µM): 100%
O=C(Nc1cccnn1)N1CC(C/C=C/c2cncc(Oc3ccc(C(F)(F)F)cn3)n2)C1  remaining binding (RPS6KA4 N-terminal kinase domain; cell-free assay; 1 µM): 100%
O=C(c1ccc(Nc2ncc(Cl)c(-c3cc4ccccc4s3)n2)cc1)N1CCC(N2CCCC2)CC1  remaining binding (RPS6KA4 C-terminal kinase domain; binding; 1 µM): 13%
COc1cnc(Nc2cccc(S(N)(=O)=O)c2)nc1N1CCN(c2ccccc2)C(=O)C1  remaining binding (RPS6KA4 C-terminal kinase domain; binding; 1 µM): 100%
O=C(NCC1CCOCC1)c1n[nH]cc1NC(=O)c1c(F)cccc1F  remaining binding (RPS6KA4 N-terminal kinase domain; binding; 1 µM): 95%
c1cnn2ncc(-c3ccnc(N4CCC45COC5)n3)c2c1  remaining binding (RPS6KA4 N-terminal kinase domain; binding; 1 µM): 91%
Cc1c(C(=O)O)cc(-c2ccc(C3CCNCC3)cc2)c2ccc(-c3ccc(C(F)(F)F)cc3)cc12  remaining binding (RPS6KA4 N-terminal kinase domain; binding; 1 µM): 88%
c1cncc(-c2cccc(Nc3nccc(NC4CCCCC4)n3)c2)c1  remaining binding (RPS6KA4 N-terminal kinase domain; binding; 10 µM): 78%
C[C@@H](c1ccc(-n2cnc3c(N)ncnc32)cc1)N1CCc2nn(C)c(Cc3ccccc3)c2C1=O  remaining binding (RPS6KA4 C-terminal kinase domain; binding; 0.1 µM): 84%
O=C(Nc1c[nH]nc1C(=O)NC1CCNCC1)c1cc(F)cc(F)c1  remaining binding (RPS6KA4 N-terminal kinase domain; binding; 1 µM): 100%
CSc1cccnc1N1CCN(Cc2nc3ccccc3[nH]2)CC1  remaining binding (RPS6KA4 N-terminal kinase domain; cell-free assay; 1 µM): 94%
CN(c1nccc(-c2cnn3ncccc23)n1)C1CC1  remaining binding (RPS6KA4 C-terminal kinase domain; binding; 1 µM): 100%
COc1cnc(Nc2cccc(S(N)(=O)=O)c2)nc1N1CCN(c2ccccc2)CC1  remaining binding (RPS6KA4 N-terminal kinase domain; binding; 1 µM): 94%
O=S(=O)(NC1CCC(c2cc(F)ccc2F)(S(=O)(=O)c2ccc(Cl)cc2)CC1)C(F)(F)F (stereo not drawn)  remaining binding (RPS6KA4 N-terminal kinase domain; cell-free assay; 1 µM): 100%
CCN1CCN(Cc2ccc(C(=O)Nc3ccc(C)c(Oc4ccc5c(c4)CC(=O)N5)c3)cc2C(F)(F)F)CC1  remaining binding (RPS6KA4 N-terminal kinase domain; binding; 1 µM): 100%
FC(F)(F)Oc1cccc(-c2cnc3ccc(-c4ccncc4)nn23)c1  remaining binding (RPS6KA4 N-terminal kinase domain; binding; 5 µM): 97%
O=C(O)[C@H]1[C@H](Cn2nnc3ccccc3c2=O)CC[C@@H]1C(=O)c1ccc(OCCC2CCOCC2)cc1  remaining binding (RPS6KA4 N-terminal kinase domain; cell-free assay; 1 µM): 100%
Nc1ncc2c(n1)-c1c([nH]c3ccc(C#CC4CC4)cc13)CCCC2  remaining binding (RPS6KA4 N-terminal kinase domain; binding; 1 µM): 88%
O=C(c1ccc(Nc2ncc(Cl)c(-c3ccc(Cl)s3)n2)cc1)N1CCC(N2CCCC2)CC1  remaining binding (RPS6KA4 C-terminal kinase domain; binding; 1 µM): 18%
Cc1cnn2ncc(-c3ccnc(N(C)C)n3)c2c1  remaining binding (RPS6KA4 C-terminal kinase domain; binding; 1 µM): 62%
O=C(NCCCN1CCOCC1)c1ccc(Nc2ncc(Cl)c(-c3ccc(Cl)s3)n2)cc1  remaining binding (RPS6KA4 C-terminal kinase domain; binding; 1 µM): 26%
F[C@@H]1CCN(c2nccc(-c3cnn4ncccc34)n2)C1  remaining binding (RPS6KA4 C-terminal kinase domain; binding; 1 µM): 92%
O=C(c1ccc(Nc2nccc(-c3cc4ccccc4s3)n2)cc1)N1CCC(N2CCCC2)CC1  remaining binding (RPS6KA4 C-terminal kinase domain; binding; 1 µM): 14%
COc1ncc2cc3ccccc3nc2c1C#N  remaining binding (RPS6KA4 N-terminal kinase domain; cell-free assay; 5 µM): 94%
